We go through 11 molecules from ChEMBL document CHEMBL1140112, “Desferrithiocin analogues and nephrotoxicity” (J Med Chem, 2008).

Data set [1] in a line: Apparent partition coefficient, log P at pH 7.4 by shake flask method. As to conditions: octanol/water; for logD: read-out: LogD7.4. Type of data set: physicochemical. A digest of the protocol:
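Apparent partition between octanol and water, expressed as log of the fraction in the octanol layer (log P_app); direct shake-flask method in Tris buffer, pH 7.4.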

The subject of data set [2] is Rattus norvegicus. As to the kind of experiment: Iron-clearing efficiency in non-iron-overloaded Sprague-Dawley rat at 300 umol/kg, po after 24 hrs relative to control. Format: functional. A digest of the protocol:
(§1)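 Non-iron-overloaded, bile duct-cannulated male Sprague-Dawley rats (400-450 g) got a single 300 µmol/kg dose by oral gavage, as the monosodium salt in distilled water. Bile was collected at 3 h intervals for 24 h and urine at 24 h, with iron by atomic absorption. ICE = treated minus control iron excretion, divided by theoretical output (2:1 complex), as %. n = 3-8; mean ± SEM.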

Data set [3] relates to Rattus norvegicus. As to the kind of experiment: Iron-clearing efficiency in non-iron-overloaded Sprague-Dawley rat assessed as bile iron excretion at 300 umol/kg, po relative to control. Format: functional. A digest of the protocol: as §1
Data set [4] relates to Rattus norvegicus. Put plainly: Nephrotoxicity in non-iron-overloaded Sprague-Dawley rat at 300 umol/kg, po. The settings on record: in vivo. Type of data set: toxicity, organism-based. The procedure, abridged:
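Male Sprague-Dawley rats (400-450 g), not iron-overloaded, bile duct-cannulated, each given a single 300 µmol/kg oral gavage dose.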

Data set [5] deals with Rattus norvegicus. As to the kind of experiment: Iron-clearing efficiency in non-iron-overloaded Sprague-Dawley rat assessed as urine iron excretion at 300 umol/kg, po relative to control. Format: functional. A digest of the protocol: as §1
The test system of data set [6] is Sapajus apella. As to the kind of experiment: Iron-clearing efficiency in iron-overloaded Cebus apella assessed as urine iron excretion at 150 umol/kg, po relative to control. Format: functional. The procedure, abridged:
(§2)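 Iron-overloaded Cebus apella were dosed once by oral gavage with the monosodium salt (free acid plus 1 equiv NaOH in distilled water; one ligand in 40% Cremophor RH-40/water). Feces and urine were collected at 24 h intervals from 4 d pre-drug to 5 d post-drug, and iron was read by flame AAS. ICE = 2-day post-drug iron minus mean 4-day baseline, divided by theoretical output (2:1 complex), as %. Mean ± SEM.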

The test system of data set [7] is Sapajus apella. Put plainly: Iron-clearing efficiency in iron-overloaded Cebus apella assessed as bile iron excretion at 150 umol/kg, po relative to control. Type of data set: functional.
Data set [8] concerns Sapajus apella. As to the kind of experiment: Iron-clearing efficiency in iron-overloaded Cebus apella at 150 umol/kg, po relative to control. Type of data set: functional. A digest of the protocol:
as §2

Molecules are shown by their SMILES.

With `CCCCOc1ccc(O)c(C2=N[C@@](C)(C(=O)[O-])CS2)c1.[Na+]`, the LogD7.4 in data set [1] was 0.94. For the same molecule, the Activity is 21% in data set [2], 99% in data set [3], “Toxic” in data set [4] and 1% in data set [5].
Regarding `CCCCCCCCOc1ccc(O)c(C2=N[C@@](C)(C(=O)[O-])CS2)c1.[Na+]`, the LogD7.4 in data set [1] came out at 1.56. The Activity was 4% in data set [2], 97% in data set [3] and 3% in data set [5].
For the molecule `COCCOCCOCCOc1ccc(C2=N[C@@](C)(C(=O)[O-])CS2)c(O)c1.[Na+]`, the Activity in data set [6] came to 4%; in data set [2], 5.5%; in data set [3], 90%; in data set [7], 96%; in data set [8] it was 25.4%; in data set [5] it was 10%.
For the molecule `C[C@]1(C(=O)[O-])CSC(c2cc(O)ccc2O)=N1.[Na+]`, the Activity amounted to 12% in data set [6]; 1% in data set [2]; 99% in data set [3]; 88% in data set [7]; 12.6% in data set [8]; 1% in data set [5]. Further, in data set [1], the logD was -1.14.
On to `CCCCOc1ccc(C2=N[C@@](C)(C(=O)[O-])CS2)c(O)c1.[Na+]`, for which the LogD7.4 in data set [1] is 1.02. In addition, the Activity is listed as 13.1% in data set [2], 98% in data set [3], “Toxic” in data set [4] and 2% in data set [5].
In the case of `CCCCCCCCOc1ccc(C2=N[C@@](C)(C(=O)[O-])CS2)c(O)c1.[Na+]`, the LogD7.4 in data set [1] worked out at 1.53. For the same molecule, the Activity in data set [2] is on record as 6.4%; in data set [3] it was 94%; in data set [5] it was 6%.
`CCCCCCCCOc1cc(O)c(C2=N[C@@](C)(C(=O)[O-])CS2)cc1OCCCCCCCC.[Na+]`: in data set [1], the LogD7.4 was 2.05. The same molecule came in with an Activity in data set [2] of under 0.5%.
Take `COc1ccc(C2=N[C@@](C)(C(=O)[O-])CS2)c(O)c1.[Na+]`: the Activity in data set [6] is recorded as 9%; in data set [2] it was 6.6%; in data set [3], 98%; in data set [7], 91%; in data set [8], 24.4%; in data set [5], 2%.
As for `COc1ccc(O)c(C2=N[C@@](C)(C(=O)[O-])CS2)c1.[Na+]`, the Activity in data set [6] is on record as 6%; in data set [2], 6.3%; in data set [3], 95%; in data set [7], 94%; in data set [8], 18.9%; in data set [5], 5%. Moreover, the logD in data set [1] was -0.61.
With `CCOc1ccc(C2=N[C@@](C)(C(=O)[O-])CS2)c(O)c1.[Na+]`, in data set [1], the LogD7.4 is -0.04. In addition, the Activity in data set [2] worked out at 18%; in data set [3] it was 100%; in data set [5] it was 0%.
On to `C[C@]1(C(=O)[O-])CSC(c2ccc(O)cc2O)=N1.[Na+]` [DEFERITRIN SODIUM], for which the Activity in data set [6] turned out to be 12%; in data set [2], 1.1%; in data set [3] it was 100%; in data set [7], 88%; in data set [8] it was 16.8%; in data set [5], 0%.
